Laboratory results taken from ChEMBL document CHEMBL1155357, “The synthesis of 2- and 3-aryl indoles and 1,3,4,5-tetrahydropyrano[4,3-b]indoles and their antibacterial and antifungal activity” (2009).
Values after ≈ are worked out from the molar mass of the structure shown. Active and inactive are the calls of the source. The calls are words filed in the database; no cut-off is given here.

Experiments:
Escherichia coli [1] = assay: Antimicrobial activity against Escherichia coli ATCC 8739 after 6 hrs; type: functional; conditions: ATCC 8739, 6 h
How it was run: (§1)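 Broth microdilution MIC. Compounds were dissolved in acetone at a 5 mg/mL starting concentration, added to wells containing sterile water, then serially doubled down. Inoculum was 1 × 10⁶ CFU/mL, incubated 37 °C for 24 h. Then 0.2 mg/mL p-iodonitrotetrazolium violet was added and colour read after 6 h. MIC was the lowest concentration without growth. Acetone and ciprofloxacin (starting 0.01 mg/mL) served as controls. At least triplicate, on consecutive days.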

Klebsiella pneumoniae = assay: Antimicrobial activity against Klebsiella pneumoniae ATCC 13831 after 6 hrs; type: functional; conditions: ATCC 13831, 6 h; how it was run: as §1
Staphylococcus aureus [2] = assay: Antimicrobial activity against Staphylococcus aureus ATCC 6538 after 6 hrs; type: functional; conditions: ATCC 6538, 6 h; how it was run: as §1
Bacillus cereus = assay: Antimicrobial activity against Bacillus cereus ATCC 11778 after 6 hrs; type: functional; conditions: ATCC 11778, 6 h; how it was run: as §1
Candida albicans = assay: Antimicrobial activity against Candida albicans ATCC 10231 after 24 hrs; type: functional; conditions: ATCC 10231, 24 h
How it was run: (§2)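 Yeast MIC by serial doubling dilution. Compounds were dissolved in acetone at a 5 mg/mL starting concentration into sterile-water wells. Inoculum was 1 × 10⁶ CFU/mL at 37 °C for 24 h plus a further 24 h. Then 0.2 mg/mL p-iodonitrotetrazolium violet was added and colour read after 24 h. MIC was the lowest concentration showing no growth. Acetone and amphotericin B (starting 0.01 mg/mL) served as controls. At least triplicate, on consecutive days.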

Escherichia coli [3] = assay: Antimicrobial activity against Escherichia coli ATCC 8739 at 1250 ug/mL after 6 hrs; type: functional, organism-based
Cryptococcus neoformans [4] = assay: Antimicrobial activity against Cryptococcus neoformans ATCC 90112 at 1250 ug/mL after 24 hrs; type: functional, organism-based
Cryptococcus neoformans [5] = assay: Antimicrobial activity against Cryptococcus neoformans ATCC 90112 after 24 hrs; type: functional; conditions: ATCC 90112, 24 h; how it was run: as §2
Staphylococcus aureus [6] = assay: Antimicrobial activity against Staphylococcus aureus ATCC 6538 at 1250 ug/mL after 6 hrs; type: functional, organism-based

SMILES	MIC (Escherichia coli [1]) [µg/mL]	MIC (Klebsiella pneumoniae) [µg/mL]	MIC (Staphylococcus aureus [2]) [µg/mL]	MIC (Bacillus cereus) [µg/mL]	MIC (Candida albicans) [µg/mL]	MIC (Cryptococcus neoformans [5]) [µg/mL]	Activity (Escherichia coli [3])	Activity (Cryptococcus neoformans [4])	Activity (Staphylococcus aureus [6])
COc1ccc2[nH]c(-c3ccccc3)cc2c1		469 (≈ 2100 µM)	156 (≈ 699 µM)	3.9 (≈ 17.5 µM)	469 (≈ 2100 µM)		inactive	inactive	
COc1cc(-c2cc3ccccc3[nH]2)cc(OC)c1OC	313 (≈ 1100 µM)	391 (≈ 1380 µM)	469 (≈ 1660 µM)	20 (≈ 70.6 µM)	117 (≈ 413 µM)	313 (≈ 1100 µM)			
COc1ccc2[nH]cc(-c3ccccc3C(C)=O)c2c1	313 (≈ 1180 µM)	313 (≈ 1180 µM)	625 (≈ 2360 µM)	156 (≈ 588 µM)	235 (≈ 886 µM)	39 (≈ 147 µM)			
COc1ccc(-c2cc3ccccc3[nH]2)cc1	625 (≈ 2800 µM)	313 (≈ 1400 µM)	635 (≈ 2840 µM)	156 (≈ 699 µM)	156 (≈ 699 µM)	58.5 (≈ 262 µM)			
c1ccc(-c2c[nH]c3ccccc23)cc1 [3-PHENYLINDOLE]	156 (≈ 807 µM)	469 (≈ 2430 µM)	39 (≈ 202 µM)	19.5 (≈ 101 µM)	19.5 (≈ 101 µM)	65.1 (≈ 337 µM)			
COc1ccc2[nH]cc(-c3ccccc3C)c2c1	313 (≈ 1320 µM)	313 (≈ 1320 µM)	29.3 (≈ 123 µM)	19.5 (≈ 82.2 µM)	117 (≈ 493 µM)	625 (≈ 2630 µM)			
c1ccc(-c2cc3ccccc3[nH]2)cc1 [2-PHENYL-1H-INDOLE]	1250 (≈ 6470 µM)	313 (≈ 1620 µM)	469 (≈ 2430 µM)	625 (≈ 3230 µM)	156 (≈ 807 µM)	625 (≈ 3230 µM)			
c1ccc2[nH]c(-c3cccc4ccccc34)cc2c1	938 (≈ 3860 µM)	313 (≈ 1290 µM)	625 (≈ 2570 µM)	625 (≈ 2570 µM)	156 (≈ 641 µM)	625 (≈ 2570 µM)			
COc1ccc2[nH]cc(-c3ccccc3)c2c1	625 (≈ 2800 µM)	313 (≈ 1400 µM)	39.1 (≈ 175 µM)	15.6 (≈ 69.9 µM)	78 (≈ 349 µM)	235 (≈ 1050 µM)			
COc1ccc2[nH]cc(-c3ccccc3C=O)c2c1	235 (≈ 935 µM)	313 (≈ 1250 µM)	156 (≈ 621 µM)	78 (≈ 310 µM)	156 (≈ 621 µM)	313 (≈ 1250 µM)			
COc1cc(-c2c[nH]c3ccccc23)c(OC)cc1Br	469 (≈ 1410 µM)	313 (≈ 942 µM)	156 (≈ 470 µM)	235 (≈ 707 µM)	156 (≈ 470 µM)	261 (≈ 786 µM)			
COc1cc(-c2c[nH]c3ccccc23)cc(OC)c1OC	313 (≈ 1100 µM)	313 (≈ 1100 µM)		235 (≈ 829 µM)	313 (≈ 1100 µM)	29.3 (≈ 103 µM)			inactive

Further lines, with some results ahead:

MIC (Escherichia coli [1]) [µg/mL]	MIC (Klebsiella pneumoniae) [µg/mL]	MIC (Staphylococcus aureus [2]) [µg/mL]	MIC (Bacillus cereus) [µg/mL]	MIC (Candida albicans) [µg/mL]	MIC (Cryptococcus neoformans [5]) [µg/mL]	SMILES	Activity (Escherichia coli [3])	Activity (Cryptococcus neoformans [4])	Activity (Staphylococcus aureus [6])
468 (≈ 1970 µM)	313 (≈ 1320 µM)	235 (≈ 990 µM)	156 (≈ 657 µM)	313 (≈ 1320 µM)		COc1ccc2[nH]c(-c3ccccc3C)cc2c1			
	313 (≈ 1240 µM)	625 (≈ 2470 µM)	313 (≈ 1240 µM)	235 (≈ 928 µM)		COc1ccc(-c2cc3cc(OC)ccc3[nH]2)cc1	inactive		
313 (≈ 999 µM)	313 (≈ 999 µM)	313 (≈ 999 µM)	156 (≈ 498 µM)	313 (≈ 999 µM)	29.3 (≈ 93.5 µM)	COc1ccc2[nH]cc(-c3cc(OC)c(OC)c(OC)c3)c2c1			
625 (≈ 1990 µM)	313 (≈ 999 µM)	313 (≈ 999 µM)	156 (≈ 498 µM)	156 (≈ 498 µM)	32.5 (≈ 104 µM)	COc1ccc2[nH]c(-c3cc(OC)c(OC)c(OC)c3)cc2c1			
	208 (≈ 932 µM)	469 (≈ 2100 µM)	625 (≈ 2800 µM)	156 (≈ 699 µM)	78 (≈ 349 µM)	COc1ccc(-c2c[nH]c3ccccc23)cc1	inactive		
521 (≈ 2060 µM)	261 (≈ 1030 µM)	313 (≈ 1240 µM)	156 (≈ 616 µM)	156 (≈ 616 µM)	29.3 (≈ 116 µM)	COc1ccc(-c2c[nH]c3ccc(OC)cc23)cc1			
